Among the data in ChEMBL document CHEMBL1155167, “Fluoroquinolone resistance in atypical pneumococci and oral streptococci: evidence of horizontal gene transfer of fluoroquinolone resistance determinants from Streptococcus pneumoniae” (2007) are MIC values, retold here.

The term MIC denotes the least concentration at which growth counts as inhibited. Read a high MIC as a need for much substance.

Structures are written as SMILES. Values after ≈ are worked out from the molar mass of the structure shown.

The subject of test [1] is Streptococcus pneumoniae. Briefly: Antimicrobial activity against atypical Streptococcus pneumoniae L9 with gyrA Ser114Gly, gyrB Ser494Thr and parC Lys137Asn mutation by broth dilution method. Background: Dilution methods test growth across graded concentrations, often in twofold steps.
Test [2] relates to Streptococcus oralis. Put plainly: Antimicrobial activity against Streptococcus oralis HK312 with gyrA Ser114Gly, and parC Ser52Gly, Asn91Asp mutation by broth dilution method. The test is classed as functional. The method in brief: (§1)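 Ciprofloxacin and levofloxacin MICs were determined by broth dilution following CLSI (formerly NCCLS) guidance. S. pneumoniae ATCC 6303 and ATCC 49619 served as control strains. Reference strains were S. mitis ATCC 49456 and S. oralis ATCC 10557. The clinical isolates came from patients at a Hong Kong teaching hospital.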

Test [3] concerns Streptococcus viridans. Briefly: Antimicrobial activity against Viridans streptococcus L21 with gyrB Ser494Thr and parC Lys137Asn mutation by broth dilution method. It is filed as functional. Put shortly:
as §1

The test system of test [4] is Streptococcus oralis. Briefly: Antimicrobial activity against Streptococcus oralis HK553 with gyrA Ser114Gly, and parC Ser52Gly, Asn91Asp mutation by broth dilution method. It is filed as functional. The method in brief:
as §1

Test [5] has as its system Streptococcus pneumoniae. Briefly: Antimicrobial activity against atypical Streptococcus pneumoniae L11 with parC Ser52Gly, Asn91Asp, Glu135Asp mutation by broth dilution method.
Test [6] concerns Streptococcus mitis. Briefly: Antimicrobial activity against Streptococcus mitis HK651 with gyrA Ser114Gly, and parC Ser52Gly, Asn91Asp mutation by broth dilution method. It is filed as functional. Put shortly: as §1
The test system of test [7] is Streptococcus pneumoniae. Put plainly: Antimicrobial activity against Streptococcus pneumoniae L12 with gyrA Ser81Phe, parC Ser79 Phe and parE Ile460Val mutation by broth dilution method.
In test [8] the test system is Streptococcus pneumoniae. Briefly: Antimicrobial activity against Streptococcus pneumoniae L22 with parC Lys137Asn and parE Ile460Val mutation by broth dilution method.
The test system of test [9] is Streptococcus oralis. Put plainly: Antimicrobial activity against Streptococcus oralis HK122 with gyrA Ser114Gly, and parC Ser52Gly, Asn91Asp mutation by broth dilution method. It is filed as functional. The method in brief: as §1
In test [10] the test system is Streptococcus pneumoniae. Briefly: Antimicrobial activity against atypical Streptococcus pneumoniae L4 by broth dilution method.
The test system of test [11] is Streptococcus oralis. Put plainly: Antimicrobial activity against Streptococcus oralis HK62 with gyrA Ser114Gly, and parC Ser52Gly, Asn91Asp mutation by broth dilution method. It is filed as functional. The method in brief:
as §1

The test system of test [12] is Streptococcus oralis. Put plainly: Antimicrobial activity against Streptococcus oralis HK271 with gyrA Ser114Gly, and parC Ser52Gly, Asn91Asp mutation by broth dilution method. The test is classed as functional. Put shortly: as §1
The subject of test [13] is Streptococcus oralis. Put plainly: Antimicrobial activity against Streptococcus oralis HK816 with gyrA Ser81Leu, Ser114Gly and parC Ser52Gly, Ser79Tyr, Asn91Asp mutation by broth dilution method. It is filed as functional. The method in brief:
as §1

In test [14] the test system is Streptococcus mitis. Put plainly: Antimicrobial activity against Streptococcus mitis HK141 with gyrA Ser114Gly, and parC Ser52Gly, Asn91Asp mutation by broth dilution method. The test is classed as functional. The method in brief: as §1
Test [15] relates to Streptococcus oralis. Briefly: Antimicrobial activity against Streptococcus oralis ATCC 10557 with gyrA Ser114Gly, and parC Ser52Gly, Asn91Asp mutation by broth dilution method. It is filed as functional. The method in brief: as §1
Test [16] concerns Streptococcus pneumoniae. Briefly: Antimicrobial activity against atypical Streptococcus pneumoniae L3 with parC Lys137Asn mutation by broth dilution method.
The test system of test [17] is Streptococcus viridans. Briefly: Antimicrobial activity against Viridans streptococcus L16 with gyrA Ser114Gly, gyrB Ser494Thr and parC Ser52Gly, Asn91Asp mutation by broth dilution method. The test is classed as functional. The method in brief:
as §1

Test [18] has as its system Streptococcus viridans. Put plainly: Antimicrobial activity against Viridans streptococcus L18 with gyrA Ser114Gly, Asp142Asn, gyrB Ser494Thr and parE Ile460Val mutation by broth dilution method. It is filed as functional. The method in brief:
as §1

The subject of test [19] is Streptococcus oralis. Briefly: Antimicrobial activity against Streptococcus oralis HK575 with gyrA Ser114Gly, Leu155Val and parC Ser52Gly, Asn91Asp, Pro140Ser mutation by broth dilution method. It is filed as functional. The method in brief:
as §1

Test [20] has as its system Streptococcus oralis. Briefly: Antimicrobial activity against Streptococcus oralis HK496 with gyrA Ser114Gly, and parC Ser52Gly, Asn91Asp mutation by broth dilution method. It is filed as functional. Put shortly:
as §1

Test [21] has as its system Streptococcus oralis. Briefly: Antimicrobial activity against Streptococcus oralis HK123 with gyrA Ser114Gly, and parC Ser52Gly, Asn91Asp mutation by broth dilution method. It is filed as functional. Put shortly:
as §1

For test [22], the system named is Streptococcus mitis. Put plainly: Antimicrobial activity against Streptococcus mitis HK467 with gyrA Ser114Gly, Leu155Val and parC Ser52Gly, Asn91Asp, mutation by broth dilution method. The test is classed as functional. Put shortly:
as §1

With `O=C(O)c1cn(C2CC2)c2cc(N3CCNCC3)c(F)cc2c1=O` [CIPROFLOXACIN], the MIC against Streptococcus pneumoniae [1] came out at 4 µg/mL (≈ 12.1 µM); in the test on Streptococcus oralis [2] it was 4 µg/mL (≈ 12.1 µM); in the test with Streptococcus viridans [3], 16 µg/mL (≈ 48.3 µM); in the test with Streptococcus oralis [4], 2 µg/mL (≈ 6.04 µM); against Streptococcus pneumoniae [5] it was 8 µg/mL (≈ 24.1 µM); against Streptococcus mitis [6] it was 1 µg/mL (≈ 3.02 µM). In addition, the minimum inhibitory concentration (MIC) in the test with Streptococcus pneumoniae [7] was 64 µg/mL (≈ 193 µM); with Streptococcus pneumoniae [8], 4 µg/mL (≈ 12.1 µM); in the test with Streptococcus oralis [9], 4 µg/mL (≈ 12.1 µM); against Streptococcus pneumoniae [10], 4 µg/mL (≈ 12.1 µM); in the test on Streptococcus oralis [11], 4 µg/mL (≈ 12.1 µM); against Streptococcus oralis [12], 4 µg/mL (≈ 12.1 µM). Besides, the MIC against Streptococcus oralis [13] turned out to be 32 µg/mL (≈ 96.6 µM); in the test on Streptococcus mitis [14], 1 µg/mL (≈ 3.02 µM); with Streptococcus oralis [15], 2 µg/mL (≈ 6.04 µM); in the test with Streptococcus pneumoniae [16], 4 µg/mL (≈ 12.1 µM); with Streptococcus viridans [17], 4 µg/mL (≈ 12.1 µM); in the test on Streptococcus viridans [18] it was 4 µg/mL (≈ 12.1 µM). In addition, the MIC against Streptococcus oralis [19] was 1 µg/mL (≈ 3.02 µM); with Streptococcus oralis [20], 2 µg/mL (≈ 6.04 µM); against Streptococcus oralis [21], 4 µg/mL (≈ 12.1 µM); against Streptococcus mitis [22] it was 2 µg/mL (≈ 6.04 µM).
